Experimental data published in ChEMBL document CHEMBL4190234, “Design, synthesis and anticancer activity of new monastrol analogues bearing 1,3,4-oxadiazole moiety” (Eur J Med Chem, 2017).

Columns and labels:
Assay type in all cases: functional
[1] = system: SF-295; assay: Growth inhibition of human SF295 cells at 10 uM incubated for 48 hrs by sulforhodamine B assay relative to control; conditions: SF-295, 48 h, read-out: GI
Method in brief: (§1)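 NCI single-dose screen: cells grown in RPMI 1640 with 5% FBS and 2 mM L-glutamine, plated at 5,000–40,000 cells/well and preincubated 24 h at 37 °C, 5% CO2. Compounds taken from DMSO stock and tested at final 10 µM for 48 h. Cells fixed with TCA, stained with 0.4% SRB, absorbance read at 515 nm. Percentage growth calculated against untreated controls; controls held DMSO at the same dilution.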

[2] = system: Malme-3M; assay: Growth inhibition of human MALME-3M cells at 10 uM incubated for 48 hrs by sulforhodamine B assay relative to control; conditions: read-out: GI
Method in brief: (§2)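 Single-dose screen at 10 μM final: cells in RPMI 1640, 5% FBS, 2 mM L-glutamine, plated 5,000–40,000/well, preincubated 24 h at 37°C, 5% CO2; drug 48 h; adherent cells fixed with 10% TCA, suspension cells with 16% TCA; SRB stain, absorbance 515 nm; percentage growth versus untreated control, with time-zero plates.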

[3] = system: OVCAR-4; assay: Growth inhibition of human OVCAR4 cells at 10 uM incubated for 48 hrs by sulforhodamine B assay relative to control; conditions: OVCAR-4, 48 h, read-out: GI; method in brief: as §2
[4] = system: UACC-62; assay: Growth inhibition of human UACC62 cells at 10 uM incubated for 48 hrs by sulforhodamine B assay relative to control; conditions: UACC-62, 48 h, read-out: GI; method in brief: as §1
[5] = system: M14; assay: Growth inhibition of human M14 cells at 10 uM incubated for 48 hrs by sulforhodamine B assay relative to control; conditions: M14, 48 h, read-out: GI; method in brief: as §2
[6] = system: SW-620; assay: Growth inhibition of human SW620 cells at 10 uM incubated for 48 hrs by sulforhodamine B assay relative to control; conditions: SW-620, 48 h, read-out: GI; method in brief: as §1
[7] = system: OVCAR-3; assay: Growth inhibition of human OVCAR3 cells at 10 uM incubated for 48 hrs by sulforhodamine B assay relative to control; conditions: OVCAR-3, 48 h, read-out: GI; method in brief: as §2
[8] = system: MDA-MB-231; assay: Growth inhibition of human MDA-MB-231 cells at 10 uM incubated for 48 hrs by sulforhodamine B assay relative to control; conditions: MDA-MB-231, 48 h, read-out: GI; method in brief: as §2
[9] = system: COLO 205; assay: Growth inhibition of human COLO205 cells at 10 uM incubated for 48 hrs by sulforhodamine B assay relative to control; conditions: COLO 205, 48 h, read-out: GI; method in brief: as §2
[10] = system: SN12C; assay: Growth inhibition of human SN12C cells at 10 uM incubated for 48 hrs by sulforhodamine B assay relative to control; conditions: read-out: GI; method in brief: as §1
[11] = system: PC-3; assay: Growth inhibition of human PC3 cells at 10 uM incubated for 48 hrs by sulforhodamine B assay relative to control; conditions: PC-3, 48 h, read-out: GI; method in brief: as §2
[12] = system: T47D; assay: Growth inhibition of human T47D cells at 10 uM incubated for 48 hrs by sulforhodamine B assay relative to control; conditions: read-out: GI; method in brief: as §1
[13] = system: K562; assay: Growth inhibition of human K562 cells at 10 uM incubated for 48 hrs by sulforhodamine B assay relative to control; conditions: K562, 48 h, read-out: GI; method in brief: as §2
[14] = system: NCI-H322M; assay: Growth inhibition of human NCI-H322M cells at 10 uM incubated for 48 hrs by sulforhodamine B assay relative to control; conditions: read-out: GI; method in brief: as §2
[15] = system: NCI-H23; assay: Growth inhibition of human NCI-H23 cells at 10 uM incubated for 48 hrs by sulforhodamine B assay relative to control; conditions: NCI-H23, 48 h, read-out: GI; method in brief: as §2
[16] = system: OVCAR-5; assay: Growth inhibition of human OVCAR5 cells at 10 uM incubated for 48 hrs by sulforhodamine B assay relative to control; conditions: OVCAR-5, 48 h, read-out: GI; method in brief: as §2
[17] = system: SK-MEL-5; assay: Growth inhibition of human SK-MEL-5 cells at 10 uM incubated for 48 hrs by sulforhodamine B assay relative to control; conditions: SK-MEL-5, 48 h, read-out: GI; method in brief: as §1
[18] = system: HOP-92; assay: Growth inhibition of human HOP92 cells at 10 uM incubated for 48 hrs by sulforhodamine B assay relative to control; conditions: HOP-92, 48 h, read-out: GI; method in brief: as §2
[19] = system: NCI-H226; assay: Growth inhibition of human NCI-H226 cells at 10 uM incubated for 48 hrs by sulforhodamine B assay relative to control; conditions: NCI-H226, 48 h, read-out: GI; method in brief: as §2
[20] = system: SF-268; assay: Growth inhibition of human SF268 cells at 10 uM incubated for 48 hrs by sulforhodamine B assay relative to control; conditions: SF-268, 48 h, read-out: GI; method in brief: as §1
[21] = system: SK-OV-3; assay: Growth inhibition of human SKOV3 cells at 10 uM incubated for 48 hrs by sulforhodamine B assay relative to control; conditions: SK-OV-3, 48 h, read-out: GI; method in brief: as §1
[22] = system: RXF 393; assay: Growth inhibition of human RXF393 cells at 10 uM incubated for 48 hrs by sulforhodamine B assay relative to control; conditions: RXF 393, 48 h, read-out: GI; method in brief: as §2
[23] = system: HOP-62; assay: Growth inhibition of human HOP62 cells at 10 uM incubated for 48 hrs by sulforhodamine B assay relative to control; conditions: HOP-62, 48 h, read-out: GI; method in brief: as §2
[24] = system: A498; assay: Growth inhibition of human A498 cells at 10 uM incubated for 48 hrs by sulforhodamine B assay relative to control; conditions: A498, 48 h, read-out: GI; method in brief: as §2
[25] = system: KM12; assay: Growth inhibition of human KM12 cells at 10 uM incubated for 48 hrs by sulforhodamine B assay relative to control; conditions: KM12, 48 h, read-out: GI; method in brief: as §2
[26] = system: MCF7; assay: Growth inhibition of human MCF7 cells at 10 uM incubated for 48 hrs by sulforhodamine B assay relative to control; conditions: MCF7, 48 h, read-out: GI; method in brief: as §2
[27] = system: BT-549; assay: Growth inhibition of human BT549 cells at 10 uM incubated for 48 hrs by sulforhodamine B assay relative to control; conditions: BT-549, 48 h, read-out: GI; method in brief: as §2
[28] = system: EKVX; assay: Growth inhibition of human EKVX cells at 10 uM incubated for 48 hrs by sulforhodamine B assay relative to control; conditions: read-out: GI; method in brief: as §2
[29] = system: HCC 2998; assay: Growth inhibition of human HCC2998 cells at 10 uM incubated for 48 hrs by sulforhodamine B assay relative to control; conditions: HCC 2998, 48 h, read-out: GI; method in brief: as §2
[30] = system: NCI-H460; assay: Growth inhibition of human NCI-H460 cells at 10 uM incubated for 48 hrs by sulforhodamine B assay relative to control; conditions: NCI-H460, 48 h, read-out: GI; method in brief: as §2
[31] = system: U-251; assay: Growth inhibition of human U251 cells at 10 uM incubated for 48 hrs by sulforhodamine B assay relative to control; conditions: U-251, 48 h, read-out: GI; method in brief: as §1
[32] = system: SK-MEL-28; assay: Growth inhibition of human SK-MEL-28 cells at 10 uM incubated for 48 hrs by sulforhodamine B assay relative to control; conditions: SK-MEL-28, 48 h, read-out: GI; method in brief: as §1

CCOC(=O)C1=C(C)NC(SCc2nnc(-c3ccc(Cl)cc3)o2)=NC1c1cccc(Cl)c1 (configuration not stated)
inhibition of growth at 10 µM [1]: 25.5%
inhibition of growth at 10 µM [2]: < 10%
inhibition of growth at 10 µM [3]: 16.9%
inhibition of growth at 10 µM [4]: 26.6%
inhibition of growth at 10 µM [5]: 26.2%
inhibition of growth at 10 µM [6]: < 10%
inhibition of growth at 10 µM [7]: 17.3%
inhibition of growth at 10 µM [8]: 18.9%
inhibition of growth at 10 µM [9]: 29.6%
inhibition of growth at 10 µM [10]: < 10%
inhibition of growth at 10 µM [11]: 39.2%
inhibition of growth at 10 µM [12]: 69.2%
inhibition of growth at 10 µM [13]: 27.5%
inhibition of growth at 10 µM [14]: < 10%
inhibition of growth at 10 µM [15]: < 10%
inhibition of growth at 10 µM [16]: 10.5%
inhibition of growth at 10 µM [17]: < 10%
inhibition of growth at 10 µM [18]: 49%
inhibition of growth at 10 µM [19]: < 10%
inhibition of growth at 10 µM [20]: < 10%
inhibition of growth at 10 µM [21]: 29.9%
inhibition of growth at 10 µM [22]: < 10%
inhibition of growth at 10 µM [23]: 25.1%
inhibition of growth at 10 µM [24]: < 10%
inhibition of growth at 10 µM [25]: 16%
inhibition of growth at 10 µM [26]: 32%
inhibition of growth at 10 µM [27]: 46.9%
inhibition of growth at 10 µM [28]: < 10%
inhibition of growth at 10 µM [29]: 10.3%
inhibition of growth at 10 µM [30]: < 10%
inhibition of growth at 10 µM [31]: < 10%
inhibition of growth at 10 µM [32]: < 10%
